Results: ChEMBL document CHEMBL1153726, “Synthesis and anticancer activity of sclerophytin-inspired hydroisobenzofurans” (Bioorg Med Chem Lett, 2009)

Experiments:
MDA-MB-468 = test: Growth inhibition of human MDA-MB-468 cells at 10 uM after 96 hrs by MTT assay; type: functional; parameters: scale not given: the % may be the effect or the level left
T47D = test: Growth inhibition of human T47D cells at 10 uM after 96 hrs by MTT assay; type: functional; parameters: scale not given: the % may be the effect or the level left
BT-549 = test: Growth inhibition of human BT549 cells at 10 uM after 96 hrs by MTT assay; type: functional; parameters: scale not given: the % may be the effect or the level left
[1] = Growth inhibition of human Hs 578T cells at 10 uM after 96 hrs by MTT assay; type: functional; parameters: scale not given: the % may be the effect or the level left
MDA-MB-231 = test: Growth inhibition of human MDA-MB-231 cells at 10 uM after 96 hrs by MTT assay; type: functional; parameters: scale not given: the % may be the effect or the level left
MCF7 = test: Growth inhibition of human MCF7 cells at 10 uM after 96 hrs by MTT assay; type: functional; parameters: scale not given: the % may be the effect or the level left
DU-145 = test: Growth inhibition of human DU145 cells at 10 uM after 96 hrs by MTT assay; type: functional; parameters: scale not given: the % may be the effect or the level left
PC-3 = test: Growth inhibition of human PC3 cells at 10 uM after 96 hrs by MTT assay; type: functional; parameters: scale not given: the % may be the effect or the level left
UO-31 = test: Growth inhibition of human UO31 cells at 10 uM after 96 hrs by MTT assay; type: functional; parameters: scale not given: the % may be the effect or the level left
TK-10 = test: Growth inhibition of human TK10 cells at 10 uM after 96 hrs by MTT assay; type: functional; parameters: scale not given: the % may be the effect or the level left
SN12C = test: Growth inhibition of human SN12C cells at 10 uM after 96 hrs by MTT assay; type: functional; parameters: scale not given: the % may be the effect or the level left
RXF 393 = test: Growth inhibition of human RXF393 cells at 10 uM after 96 hrs by MTT assay; type: functional; parameters: scale not given: the % may be the effect or the level left
ACHN = test: Growth inhibition of human ACHN cells at 10 uM after 96 hrs by MTT assay; type: functional; parameters: scale not given: the % may be the effect or the level left
A498 = test: Growth inhibition of human A498 cells at 10 uM after 96 hrs by MTT assay; type: functional; parameters: scale not given: the % may be the effect or the level left
786-0 = test: Growth inhibition of human 786-0 cells at 10 uM after 96 hrs by MTT assay; type: functional; parameters: scale not given: the % may be the effect or the level left
SK-OV-3 = test: Growth inhibition of human SKOV3 cells at 10 uM after 96 hrs by MTT assay; type: functional; parameters: scale not given: the % may be the effect or the level left
NCI/ADR-RES = test: Growth inhibition of human NCI/ADR-RES cells at 10 uM after 96 hrs by MTT assay; type: functional; parameters: scale not given: the % may be the effect or the level left
OVCAR-8 = test: Growth inhibition of human OVCAR8 cells at 10 uM after 96 hrs by MTT assay; type: functional; parameters: scale not given: the % may be the effect or the level left
OVCAR-5 = test: Growth inhibition of human OVCAR5 cells at 10 uM after 96 hrs by MTT assay; type: functional; parameters: scale not given: the % may be the effect or the level left
OVCAR-4 = test: Growth inhibition of human OVCAR4 cells at 10 uM after 96 hrs by MTT assay; type: functional; parameters: scale not given: the % may be the effect or the level left
OVCAR-3 = test: Growth inhibition of human OVCAR-3 cells at 10 uM after 96 hrs by MTT assay; type: functional; parameters: scale not given: the % may be the effect or the level left
IGROV-1 = test: Growth inhibition of human IGROV1 cells at 10 uM after 96 hrs by MTT assay; type: functional; parameters: scale not given: the % may be the effect or the level left
UACC-62 = test: Growth inhibition of human UACC62 cells at 10 uM after 96 hrs by MTT assay; type: functional; parameters: scale not given: the % may be the effect or the level left
UACC-257 = test: Growth inhibition of human UACC257 cells at 10 uM after 96 hrs by MTT assay; type: functional; parameters: scale not given: the % may be the effect or the level left
SK-MEL-5 = test: Growth inhibition of human SK-MEL-5 cells at 10 uM after 96 hrs by MTT assay; type: functional; parameters: scale not given: the % may be the effect or the level left
SK-MEL-28 = test: Growth inhibition of human SK-MEL-28 cells at 10 uM after 96 hrs by MTT assay; type: functional; parameters: scale not given: the % may be the effect or the level left
SK-MEL-2 = test: Growth inhibition of human SK-MEL-2 cells at 10 uM after 96 hrs by MTT assay; type: functional; parameters: scale not given: the % may be the effect or the level left
MDA-MB-435 = test: Growth inhibition of human MDA-MB-435 cells at 10 uM after 96 hrs by MTT assay; type: functional; parameters: scale not given: the % may be the effect or the level left
M14 = test: Growth inhibition of human M14 cells at 10 uM after 96 hrs by MTT assay; type: functional; parameters: scale not given: the % may be the effect or the level left
Malme-3M = test: Growth inhibition of human MALME-3M cells at 10 uM after 96 hrs by MTT assay; type: functional; parameters: scale not given: the % may be the effect or the level left
LOX IMVI = test: Growth inhibition of human LOXIMVI cells at 10 uM after 96 hrs by MTT assay; type: functional; parameters: scale not given: the % may be the effect or the level left
U-251 = test: Growth inhibition of human U251 cells at 10 uM after 96 hrs by MTT assay; type: functional; parameters: scale not given: the % may be the effect or the level left
SNB-75 = test: Growth inhibition of human SNB75 cells at 10 uM after 96 hrs by MTT assay; type: functional; parameters: scale not given: the % may be the effect or the level left
SNB-19 = test: Growth inhibition of human SNB19 cells at 10 uM after 96 hrs by MTT assay; type: functional; parameters: scale not given: the % may be the effect or the level left
SF-539 = test: Growth inhibition of human SF539 cells at 10 uM after 96 hrs by MTT assay; type: functional; parameters: scale not given: the % may be the effect or the level left
SF-268 = test: Growth inhibition of human SF268 cells at 10 uM after 96 hrs by MTT assay; type: functional; parameters: scale not given: the % may be the effect or the level left
SW-620 = test: Growth inhibition of human SW620 cells at 10 uM after 96 hrs by MTT assay; type: functional; parameters: scale not given: the % may be the effect or the level left
KM12 = test: Growth inhibition of human KM12 cells at 10 uM after 96 hrs by MTT assay; type: functional; parameters: scale not given: the % may be the effect or the level left
HT-29 = test: Growth inhibition of human HT-29 cells at 10 uM after 96 hrs by MTT assay; type: functional; parameters: scale not given: the % may be the effect or the level left
HCT-15 = test: Growth inhibition of human HCT15 cells at 10 uM after 96 hrs by MTT assay; type: functional; parameters: scale not given: the % may be the effect or the level left
HCT-116 = test: Growth inhibition of human HCT116 cells at 10 uM after 96 hrs by MTT assay; type: functional; parameters: scale not given: the % may be the effect or the level left
HCC 2998 = test: Growth inhibition of human HCC2998 cells at 10 uM after 96 hrs by MTT assay; type: functional; parameters: scale not given: the % may be the effect or the level left
COLO 205 = test: Growth inhibition of human COLO205 cells at 10 uM after 96 hrs by MTT assay; type: functional; parameters: scale not given: the % may be the effect or the level left
NCI-H522 = test: Growth inhibition of human NCI-H522 cells at 10 uM after 96 hrs by MTT assay; type: functional; parameters: scale not given: the % may be the effect or the level left
NCI-H460 = test: Growth inhibition of human NCI-H460 cells at 10 uM after 96 hrs by MTT assay; type: functional; parameters: scale not given: the % may be the effect or the level left
NCI-H322M = test: Growth inhibition of human NCI-H322M cells at 10 uM after 96 hrs by MTT assay; type: functional; parameters: scale not given: the % may be the effect or the level left
NCI-H23 = test: Growth inhibition of human NCI-H23 cells at 10 uM after 96 hrs by MTT assay; type: functional; parameters: scale not given: the % may be the effect or the level left
NCI-H226 = test: Growth inhibition of human NCI-H226 cells at 10 uM after 96 hrs by MTT assay; type: functional; parameters: scale not given: the % may be the effect or the level left
HOP-92 = test: Growth inhibition of human HOP92 cells at 10 uM after 96 hrs by MTT assay; type: functional; parameters: scale not given: the % may be the effect or the level left
HOP-62 = test: Growth inhibition of human HOP62 cells at 10 uM after 96 hrs by MTT assay; type: functional; parameters: scale not given: the % may be the effect or the level left
EKVX = test: Growth inhibition of human EKVX cells at 10 uM after 96 hrs by MTT assay; type: functional; parameters: scale not given: the % may be the effect or the level left
A549 = test: Growth inhibition of human A549 cells at 10 uM after 96 hrs by MTT assay; type: functional; parameters: scale not given: the % may be the effect or the level left
SR = test: Growth inhibition of human SR cells at 10 uM after 96 hrs by MTT assay; type: functional; parameters: scale not given: the % may be the effect or the level left
[2] = Growth inhibition of human RPMI8266 cells at 10 uM after 96 hrs by MTT assay; type: functional; parameters: scale not given: the % may be the effect or the level left
MOLT-4 = test: Growth inhibition of human MOLT4 cells at 10 uM after 96 hrs by MTT assay; type: functional; parameters: scale not given: the % may be the effect or the level left
K562 = test: Growth inhibition of human K562 cells at 10 uM after 96 hrs by MTT assay; type: functional; parameters: scale not given: the % may be the effect or the level left
HL-60(TB) = test: Growth inhibition of human HL-60(TB) cells at 10 uM after 96 hrs by MTT assay; type: functional; parameters: scale not given: the % may be the effect or the level left
CCRF-CEM = test: Growth inhibition of human CCRF-CEM cells at 10 uM after 96 hrs by MTT assay; type: functional; parameters: scale not given: the % may be the effect or the level left
[3] = Antitumor activity against human KB3 cells after 96 hrs by MTT assay; type: functional, cell-based; settings: KB3, 96 h
Summary of the method: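 Human KB-3 carcinoma cells exposed to increasing compound concentrations; viability read by MTT colorimetric assay after 96 h. Values are means of triplicate assays, expressed relative to untreated controls.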

C=C(C)[C@H]1CC=C(C)[C@@]2(O)[C@@H]1[C@H](c1ccc(Cl)cc1Cl)O[C@@H]2C(=O)OCC
Activity (MDA-MB-468): 94.32%
Activity (T47D): 94.32%
Activity (BT-549): 139.44%
Activity [1]: 100.26%
Activity (MDA-MB-231): 101.68%
Activity (MCF7): 104.98%
Activity (DU-145): 110.29%
Activity (PC-3): 99.33%
Activity (UO-31): 90.72%
Activity (TK-10): 119.56%
Activity (SN12C): 98.08%
Activity (RXF 393): 95.61%
Activity (ACHN): 109.85%
Activity (A498): 102.47%
Activity (786-0): 87.09%
Activity (SK-OV-3): 98.68%
Activity (NCI/ADR-RES): 101.67%
Activity (OVCAR-8): 94.44%
Activity (OVCAR-5): 103.98%
Activity (OVCAR-4): 93.31%
Activity (OVCAR-3): 112.11%
Activity (IGROV-1): 82.34%
Activity (UACC-62): 84.48%
Activity (UACC-257): 94.54%
Activity (SK-MEL-5): 102.55%
Activity (SK-MEL-28): 113.23%
Activity (SK-MEL-2): 106.54%
Activity (MDA-MB-435): 107.24%
Activity (M14): 104.29%
Activity (Malme-3M): 117.74%
Activity (LOX IMVI): 98%
Activity (U-251): 103.59%
Activity (SNB-75): 82.61%
Activity (SNB-19): 87.9%
Activity (SF-539): 100.6%
Activity (SF-268): 100.46%
Activity (SW-620): 97.1%
Activity (KM12): 99.49%
Activity (HT-29): 93.83%
Activity (HCT-15): 108.1%
Activity (HCT-116): 84.08%
Activity (HCC 2998): 108.86%
Activity (COLO 205): 122.22%
Activity (NCI-H522): 82.73%
Activity (NCI-H460): 108.8%
Activity (NCI-H322M): 113.73%
Activity (NCI-H23): 97.89%
Activity (NCI-H226): 97.47%
Activity (HOP-92): 94.71%
Activity (HOP-62): 92.21%
Activity (EKVX): 104.39%
Activity (A549): 90.16%
Activity (SR): 82.5%
Activity [2]: 106.77%
Activity (MOLT-4): 98.02%
Activity (K562): 79.96%
Activity (HL-60(TB)): 100.94%
Activity (CCRF-CEM): 98.31%
IC50 [3]: 3 µM

C=C(C)[C@H]1CC=C(C)[C@@]2(O)[C@@H]1[C@H](c1cccc(Cl)c1Cl)O[C@@H]2C(=O)OCC
IC50 [3]: 5 µM

C=C(C)[C@H]1CC=C(C)C2=CO[C@@H](c3ccco3)[C@@H]21
IC50 [3]: 2 µM

C=C(C)[C@H]1CC(=O)C(C)=C2[C@@H](C(=O)OCC)O[C@@H](c3cccc(Cl)c3Cl)[C@@H]21
IC50 [3]: 5 µM

C=C(C)[C@H]1CC=C(C)[C@@]2(O)[C@@H]1[C@H](c1ccccc1Br)O[C@@H]2C(=O)OC
IC50 [3]: 5 µM
